Laboratory results reported in ChEMBL document CHEMBL4765236, “Insights into the Antimicrobial Activity and Cytotoxicity of Engineered α-Helical Peptide Amphiphiles” (J Med Chem, 2016).
Converted amounts (≈) assume the structure as drawn. The source made the active and inactive calls. No cut-off for these calls is given here.

Tests used:
[1] = tested on: Pseudomonas fluorescens; assay: Antibacterial activity against Pseudomonas fluorescens CICC 21620 assessed as bacterial growth inhibition incubated for 18 to 24 hrs by microtiter broth dilution method; type: functional; settings: time 18-24 hrs
How it was run: (§1)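 Log-phase cells (grown overnight at 37 °C, subcultured in MHB) diluted to 10^5 CFU/mL in MHB and mixed 1:1 with serial peptide dilutions prepared in 0.01% acetic acid/0.2% BSA. Incubated 37 °C for 18-24 h. MIC is the lowest concentration giving no growth by OD492. Reported as the average of 3-5 independent experiments.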

[2] = tested on: Candida albicans; assay: Antifungal activity against Candida albicans ATCC 10231 assessed as fungal growth inhibition incubated for 18 to 24 hrs by microtiter broth dilution method; type: functional; settings: time 18-24 hrs; how it was run: as §1
[3] = tested on: Erythrocyte; assay: Hemolytic activity against human red blood cells assessed as concentration required to cause 10% hemoglobin release measured after 1 hr by microplate reader analysis; type: ADME, cell-based
How it was run: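 Fresh heparinized human RBCs washed three times in 10 mM PBS pH 7.4 and resuspended to about 1% (v/v) (5.4 × 10^8 cells/mL). Mixed 1:1 with peptide in PBS for 1 h at 37 °C, then centrifuged. Supernatant hemoglobin read at A540. PBS set as 0% and 0.1% Triton X-100 as 100% hemolysis. MHC is the concentration causing 10% hemolysis.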

[4] = tested on: Cell membrane; assay: Induction of inner membrane permeabilization in Escherichia coli O157:H7 CICC 21530 assessed as cytoplasmic beta-galactosidase release at 1 times MIC using ONPG as substrate by […]; type: subcellular
[5] = tested on: Salmonella paratyphi; assay: Antibacterial activity against Salmonella paratyphi C CICC 21512 assessed as bacterial growth inhibition incubated for 18 to 24 hrs by microtiter broth dilution method; type: functional; settings: Salmonella enterica, time 18-24 hrs
How it was run: (§2)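 Log-phase bacteria grown at 37 °C in MHB, diluted to 10^5 CFU/mL, mixed 1:1 with serial peptide dilutions (peptide diluted in 0.01% acetic acid, 0.2% BSA); 37 °C for 18-24 h. MIC read by OD492 as lowest concentration giving no growth; mean of 3-5 independent experiments.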

[6] = tested on: Vibrio parahaemolyticus; assay: Antibacterial activity against Vibrio parahaemolyticus CICC 21617 assessed as bacterial growth inhibition incubated for 18 to 24 hrs by broth dilution method; type: functional; settings: time 18-24 hrs; how it was run: as §1
[7] = tested on: Shigella flexneri; assay: Antibacterial activity against Shigella flexneri CMCC 51571 assessed as bacterial growth inhibition incubated for 18 to 24 hrs by microtiter broth dilution method; type: functional; settings: time 18-24 hrs; how it was run: as §1
[8] = Hemolytic activity against human red blood cells assessed as hemoglobin release at 64 uM measured after 1 hr by microplate reader analysis relative to control; type: ADME, cell-based, Erythrocyte; settings: read-out: Activity
How it was run: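 Fresh heparinized human RBCs washed in 10 mM PBS pH 7.4, ~1% (v/v) suspension mixed 1:1 with peptide in PBS, 1 h at 37 °C; after centrifugation, supernatant absorbance at 540 nm. Percent hemolysis relative to PBS (0%) and 0.1% Triton X-100 (100%).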

[9] = Therapeutic index, ratio of MHC10 for human RBC to geometric mean of peptide MIC for Staphylococcus aureus ATCC 29213; type: toxicity; settings: human red blood cells (RBC), pooled result: one value given for 9 cell lines, strains, targets or settings, read-out: TI
How it was run: (§3)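 Therapeutic index = MHC (peptide concentration giving 10% hemolysis of human RBCs, 1 h, 37 °C, A540) divided by geometric mean of MICs from broth microdilution (10^5 CFU/mL in MHB, 37 °C, 18-24 h, OD492).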

[10] = tested on: RAW264.7; assay: Cytotoxicity against mouse RAW264.7 cells assessed as increase in cell viability at 64 uM incubated for 24 hrs by MTT assay relative to control; type: cell-based; settings: raw264.7, 24 h
How it was run: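 RAW264.7 macrophages were grown in DMEM with 10% FBS, 2 mM glutamine and penicillin/streptomycin at 37 °C in 5% CO2. Cells seeded at 1.0-2.0 × 10^4 per well and treated with peptide (final 0.25-64 µM) for 24 h at 37 °C. MTT at 0.5 mg/mL added for 4 h, formazan dissolved in DMSO, read at 570 nm.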

[11] = tested on: Salmonella enterica; assay: Antibacterial activity against Salmonella choleraesuis ATCC 13312 assessed as bacterial growth inhibition incubated for 18 to 24 hrs by broth dilution method; type: functional; settings: time 18-24 hrs; how it was run: as §2
[12] = Therapeutic index, ratio of MHC10 for human RBC to geometric mean of peptide MIC for Escherichia coli O157:H7 CICC 21530; type: toxicity; settings: human red blood cells (RBC), pooled result: one value given for 11 cell lines, strains, targets or settings, read-out: TI; how it was run: as §3
[13] = tested on: Bacillus pumilus; assay: Antibacterial activity against Bacillus pumilus CMCC 63202 assessed as bacterial growth inhibition incubated for 18 to 24 hrs by microtiter broth dilution method; type: functional; settings: time 18-24 hrs; how it was run: as §1
[14] = tested on: Salmonella enteritidis; assay: Antibacterial activity against Salmonella enteritidis CICC 21527 assessed as bacterial growth inhibition incubated for 18 to 24 hrs by microtiter broth dilution method; type: functional, Salmonella enterica subsp. enterica serovar Enteritidis; settings: Salmonella enterica, time 18-24 hrs; how it was run: as §1
[15] = tested on: Bacillus cereus; assay: Antibacterial activity against Bacillus cereus CMCC 63301 assessed as bacterial growth inhibition incubated for 18 to 24 hrs by microtiter broth dilution method; type: functional; settings: time 18-24 hrs; how it was run: as §1
[16] = tested on: Salmonella paratyphi; assay: Antibacterial activity against Salmonella paratyphi A CICC 20501 assessed as bacterial growth inhibition incubated for 18 to 24 hrs by microtiter broth dilution method; type: functional, Salmonella enterica subsp. enterica serovar Paratyphi A; settings: Salmonella enterica, time 18-24 hrs; how it was run: as §2
[17] = tested on: Cell membrane; assay: Induction of cell membrane depolarization in Escherichia coli O157:H7 CICC 21530 assessed as increase in fluorescence intensity at 0.5 to 2 times MIC preincubated for 90 mins followed by KCl addition and measured after 15 to 30 mins by DiSC3-5 staining based fluorescence spectroscopic technique; type: subcellular; settings: time 105-120 min
[18] = tested on: Micrococcus luteus; assay: Antibacterial activity against Micrococcus luteus CMCC 28001 assessed as bacterial growth inhibition incubated for 18 to 24 hrs by microtiter broth dilution method; type: functional; settings: time 18-24 hrs; how it was run: as §1
[19] = tested on: Salmonella enterica subsp. enterica serovar Paratyphi B; assay: Antibacterial activity against Salmonella paratyphi B CICC 21495 assessed as bacterial growth inhibition incubated for 18 to 24 hrs by microtiter broth dilution method; type: functional; settings: time 18-24 hrs; how it was run: as §2
[20] = tested on: Staphylococcus aureus; assay: Antibacterial activity against Staphylococcus aureus GIM 1.160 assessed as bacterial growth inhibition incubated for 18 to 24 hrs by microtiter broth dilution method; type: functional; settings: time 18-24 hrs; how it was run: as §1
[21] = tested on: Staphylococcus aureus; assay: Antibacterial activity against Staphylococcus aureus ATCC 29213 assessed as bacterial growth inhibition incubated for 18 to 24 hrs by microtiter broth dilution method; type: functional; settings: time 18-24 hrs; how it was run: as §1
[22] = tested on: Salmonella typhimurium; assay: Antibacterial activity against Salmonella typhimurium CMCC 51005 assessed as bacterial growth inhibition incubated for 18 to 24 hrs by microtiter broth dilution method; type: functional, Salmonella enterica subsp. enterica serovar Typhimurium; settings: Salmonella enterica, time 18-24 hrs; how it was run: as §1
[23] = tested on: Escherichia coli; assay: Antibacterial activity against Escherichia coli O157:H7 CICC 21530 assessed as bacterial growth inhibition incubated for 18 to 24 hrs by microtiter broth dilution method; type: functional; settings: time 18-24 hrs; how it was run: as §2
[24] = tested on: Escherichia coli; assay: Antibacterial activity against Escherichia coli ATCC 25922 assessed as bacterial growth inhibition incubated for 18 to 24 hrs by microtiter broth dilution method; type: functional; settings: time 18-24 hrs; how it was run: as §1
[25] = tested on: Escherichia coli; assay: Antibacterial activity against Escherichia coli ATCC 35150 assessed as bacterial growth inhibition incubated for 18 to 24 hrs by microtiter broth dilution method; type: functional; settings: time 18-24 hrs; how it was run: as §1
[26] = tested on: Listeria monocytogenes; assay: Antibacterial activity against Listeria monocytogenes CICC 21662 assessed as bacterial growth inhibition incubated for 18 to 24 hrs by microtiter broth dilution method; type: functional; settings: time 18-24 hrs; how it was run: as §1
[27] = tested on: Listeria monocytogenes; assay: Antibacterial activity against Listeria monocytogenes CICC 21633 assessed as bacterial growth inhibition incubated for 18 to 24 hrs by microtiter broth dilution method; type: functional; settings: time 18-24 hrs; how it was run: as §1
[28] = tested on: Staphylococcus aureus; assay: Antibacterial activity against methicillin resistant Staphylococcus aureus ATCC 43300 assessed as bacterial growth inhibition incubated for 18 to 24 hrs by microtiter broth dilution method; type: functional; settings: time 18-24 hrs; how it was run: as §2

SMILES	MIC [1]	MIC [2]	MHC10 [3]	MIC [5]	MIC [6]	MIC [7]	MIC [11]	MIC [13]	MIC [14]	MIC [15]	MIC [16]	MIC [18]	MIC [19]	also measured
CC[C@H](C)[C@H](NC(=O)CN)C(=O)NCC(=O)N[C@@H](C)C(=O)N[C@H](C(=O)N[C@@H](CC(C)C)C(=O)N[C@@H](CCCCN)C(=O)N[C@H](C(=O)N[C@@H](CC(C)C)C(=O)N[C@H](C(=O)N[C@H](C(=O)NCC(=O)N[C@@H](CC(C)C)C(=O)N1CCC[C@H]1C(=O)N[C@@H](C)C(=O)N[C@@H](CC(C)C)C(=O)N[C@H](C(=O)N[C@@H](CO)C(=O)N[C@@H](Cc1c[nH]c2ccccc12)C(=O)N[C@H](C(=O)N[C@@H](CCCCN)C(=O)N[C@@H](CCCNC(=N)N)C(=O)N[C@@H](CCCCN)C(=O)N[C@@H](CCCNC(=N)N)C(=O)N[C@@H](CCC(N)=O)C(=O)N[C@@H](CCC(N)=O)C(N)=O)[C@@H](C)CC)[C@@H](C)CC)[C@@H](C)O)[C@@H](C)O)C(C)C)C(C)C [MELITTIN]	1.41 µM (≈ 4.01 µg/mL)	2.81 µM (≈ 8 µg/mL)	0.35 µM	0.7 µM (≈ 1.99 µg/mL)	1.41 µM (≈ 4.01 µg/mL)	0.7 µM (≈ 1.99 µg/mL)	0.7 µM (≈ 1.99 µg/mL)	0.35 µM (≈ 0.996 µg/mL)	1.41 µM (≈ 4.01 µg/mL)	1.41 µM (≈ 4.01 µg/mL)	0.7 µM (≈ 1.99 µg/mL)	0.7 µM (≈ 1.99 µg/mL)	0.35 µM (≈ 0.996 µg/mL)	Activity [4]: Active; hemolysis at 1 h, 64 µM [8]: 63.7%; selectivity ratio [9]: 0.43; Activity [10]: 1.85%; selectivity ratio [12]: 0.44; Activity [17]: Active
C[C@@H]1[C@H](O)[C@@H](C)/C=C/C=C/C=C/C=C/C=C/C=C/C=C/[C@H](O[C@@H]2O[C@H](C)[C@@H](O)[C@H](N)[C@@H]2O)C[C@@H]2O[C@](O)(C[C@@H](O)C[C@@H](O)[C@H](O)CC[C@@H](O)C[C@@H](O)CC(=O)O[C@H]1C)C[C@H](O)[C@H]2C(=O)O [AMPHOTERICIN B]	> 139 µM	4.33 µM (≈ 4 µg/mL)	0.54 µM	> 139 µM	> 139 µM	> 139 µM	> 139 µM	> 139 µM	> 139 µM	> 139 µM	> 139 µM	> 139 µM	> 139 µM	MIC [20]: > 139 µM; MIC [21]: > 139 µM; MIC [22]: > 139 µM; MIC [23]: > 139 µM; MIC [24]: > 139 µM; MIC [25]: > 139 µM; MIC [26]: > 139 µM; MIC [27]: > 139 µM; MIC [28]: > 139 µM
